Experimental findings from ChEMBL document CHEMBL1141576, “Design of new potent and selective secretory phospholipase A2 inhibitors. Part 5: synthesis and biological activity of 1-alkyl-4-[4,5-dihydro-1,2,4-[4H]-oxadiazol-5-one-3-ylmethylbenz-4'-yl(oyl)] piperazines” (Bioorg Med Chem, 2008) are described below.

Data set [1] concerns the target Phospholipase A2, major isoenzyme (Sus scrofa, UniProt P00592). Description: Inhibition of pig pancreatic PLA2 by fluorometric assay. In short, it runs like this: (§1)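 Fluorimetric PLA2 assay after Radvanyi et al. Enzymes were secretory human recombinant group II PLA2 and secretory porcine pancreatic group I PLA2. Concentration of the fluorescent substrate determined by UV spectrometry in a quartz cell. Values reported as IC50.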

Data set [2] can be described thus: Lipophilicity, log P of the compound. It counts as physicochemical. The settings on record: octanol/water. The gist of the method: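 logP of the free base calculated with Rekker's hydrophobic fragmental constants method.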
For data set [3], the target named is T1, Phospholipase A2, membrane associated (Homo sapiens, UniProt P14555).
T1 sequence (P14555 whole entry): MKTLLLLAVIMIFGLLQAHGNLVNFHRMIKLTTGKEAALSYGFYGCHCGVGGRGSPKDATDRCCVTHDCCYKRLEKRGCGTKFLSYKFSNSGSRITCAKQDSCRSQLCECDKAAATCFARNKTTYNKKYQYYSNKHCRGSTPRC
In words: Inhibition of human recombinant PLA2 by fluorometric assay. The gist of the method:
as §1

The test system of data set [4] is Mus musculus. Description: Antiinflammatory activity against croton oil-induced ear edema in mouse at 1 mg/ear. Type of data set: functional. The gist of the method:
(§2)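 Mice, anaesthetized. Test compound applied locally to inner surface of ear (or given per os); 1 h later croton oil applied to the ear to induce edema. 5 h after croton oil, edematous tissue punched out with a gimlet and compared with tissue from a control site to calculate percent inhibition. Results reported as mean of the animals tested, with number of experiments.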

Data set [5] has as its system Rattus norvegicus. Description: Inhibition of carrageenan-induced hind paw edema in rat assessed as decrease in paw volume at 10 mg/kg. The arrangement: scale not given: the % may be the effect or the level left. Type of data set: functional. The gist of the method: (§3)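 Rats. Compound given ip or orally 1 h before carrageenan injection into the hind leg; doses 5, 10 and 20 mg/kg. Indomethacin used as positive control. Edema volume measured at 0, 3 and 5 h after carrageenan.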
(In the carrageenan paw model, swelling and tenderness develop within hours.)

Data set [6] concerns Rattus norvegicus. Description: Inhibition of carrageenan-induced hind paw edema in rat assessed as decrease in paw volume at 10 mg/kg, po after 5 hrs. It counts as functional. The arrangement: scale not given: the % may be the effect or the level left. In short, it runs like this:
as §3

The test system of data set [7] is Mus musculus. Description: Antiinflammatory activity against croton oil-induced ear edema in mouse at 0.5 mg/ear. Type of data set: functional. The gist of the method:
as §2

Phospholipase A2, major isoenzyme, sequence (P00592 whole entry): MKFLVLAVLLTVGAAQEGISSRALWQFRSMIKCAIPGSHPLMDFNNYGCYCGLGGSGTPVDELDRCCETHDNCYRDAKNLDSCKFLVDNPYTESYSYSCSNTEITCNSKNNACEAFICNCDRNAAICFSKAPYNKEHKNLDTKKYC

In the case of `CCCCCCCCCCCCCCCCN1CCN(c2ccc(Cc3noc(=O)[nH]3)cc2)CC1`, the IC50 in data set [1] was greater than 100 µM; in data set [3], 3.5 µM. Besides, the log partition coefficient (logP) in data set [2] (read-out: LogP) worked out at 6.98.

On to `CCCCCCCCCCCCCCCCCCN1CCN(C(=O)c2ccc(-c3noc(=O)[nH]3)cc2)CC1`, for which the figures for the IC50 in data set [1] and in data set [3] were greater than 100 µM and 1.1 µM, respectively. Besides, the logP in data set [2] (read-out: LogP) came out at 7.56.

On to `CCCCCCCCCCCCCCN1CCN(Cc2ccc(Cc3noc(=O)[nH]3)cc2)CC1`, for which the Activity in the data set with Mus musculus [4] stood at 51.45%; in the data set with Rattus norvegicus [5] it was 79%. Moreover, the IC50 is greater than 100 µM in data set [1] and greater than 10 µM in data set [3]. Also, the logP in data set [2] (read-out: LogP) came to 5.59.

On to `CCCCCCCCCCCCCCN1CCN(Cc2ccc(-c3nc(=O)o[nH]3)cc2)CC1`, for which the IC50 in data set [1] and in data set [3] was greater than 100 µM each time. For the same compound, the lipophilicity (logP) in data set [2] (read-out: LogP) came to 5.3.

For `CCCCCCCCCCCCCCCCN1CCN(Cc2ccc(-c3noc(=O)[nH]3)cc2)CC1`, the IC50 in data set [1] and in data set [3] was greater than 100 µM each time. The lipophilicity (logP) in data set [2] (read-out: LogP) is 6.34.

Take `CCCCCCCCCCCCCCCCCCCCN1CCN(C(=O)c2ccc(Cc3noc(=O)[nH]3)cc2)CC1`: the IC50 in data set [1] is greater than 100 µM; in data set [3], 0.1 µM. The logP in data set [2] (read-out: LogP) was determined as 8.89.

With `CCCCCCCCCCCCCCCCCCN1CCN(Cc2ccc(-c3noc(=O)[nH]3)cc2)CC1`, the IC50 in data set [1] is greater than 100 µM; in data set [3], 5.08 µM. The logP in data set [2] (read-out: LogP) is 7.37.

With `CCCCCCCCCCCCCCCCCCCCCCN1CCN(C(=O)c2ccc(Cc3noc(=O)[nH]3)cc2)CC1`, the IC50 in data set [1] was greater than 100 µM; in data set [3] it was 0.1 µM. Besides, the logP in data set [2] worked out at 9.932.

`CCCCCCCCCCCCCCN1CCN(C(=O)c2ccc(-c3nc(=O)o[nH]3)cc2)CC1`: the IC50 in data set [1] and in data set [3] was greater than 100 µM in each case. Moreover, the logP in data set [2] (read-out: LogP) turned out to be 5.48.

Regarding `CCCCCCCCCCCCCCCCCCN1CCN(c2ccc(Cc3noc(=O)[nH]3)cc2)CC1`, the IC50 in data set [1] was greater than 100 µM. Besides, in data set [2] (read-out: LogP), the logP stood at 8.02.

For the compound `CCCCCCCCCCCCCCN1CCN(C(=O)c2ccc(CCc3nc(=O)o[nH]3)cc2)CC1`, the values for the IC50 in data set [1] and in data set [3] were greater than 100 µM and 18.7 µM, respectively. For the same compound, the lipophilicity (logP) in data set [2] (read-out: LogP) was determined as 6.3.

As for `CCCCCCCCCCCCCCCCN1CCN(Cc2ccc(Cc3noc(=O)[nH]3)cc2)CC1`, the IC50 is greater than 100 µM in data set [1] and 10 µM in data set [3]. Besides, the logP in data set [2] (read-out: LogP) was 6.63.

Turning to `CCCCCCCCCCCCCCN1CCN(C(=O)c2ccc(Cc3noc(=O)[nH]3)cc2)CC1`, the Activity in the data set with Mus musculus [4] is on record as 47.83%; in the data set with Rattus norvegicus [6] it was 65%. The IC50 in data set [1] was greater than 100 µM; in data set [3] it was 9 µM. The logP in data set [2] (read-out: LogP) came to 5.78.

In the case of `CCCCCCCCCCCCCCOc1ccc(Cc2noc(=O)[nH]2)cc1`, the half-inhibitory concentration (IC50) in data set [1] is greater than 100 µM.

`CCCCCCCCCCCCCCCCCCN1CCN(Cc2ccc(Cc3nc(=O)o[nH]3)cc2)CC1`: the IC50 was greater than 100 µM in data set [1] and 2.2 µM in data set [3]. The logP in data set [2] (read-out: LogP) was 7.67.

Regarding `CCCCCCCCCCCCCCN1CCN(c2ccc(Cc3nc(=O)o[nH]3)cc2)CC1`, the IC50 in data set [1] was greater than 100 µM; in data set [3], 4.5 µM. The logP in data set [2] (read-out: LogP) worked out at 5.95.

With `CCCCCCCCCCCCCCCCN1CCN(C(=O)c2ccc(Cc3nc(=O)o[nH]3)cc2)CC1`, the IC50 is greater than 100 µM in data set [1] and 4 µM in data set [3]. In addition, the logP in data set [2] (read-out: LogP) came out at 6.81.

`CCCCCCCCCCCCCCCCCCN1CCN(C(=O)c2ccc(Cc3noc(=O)[nH]3)cc2)CC1`: the results for the IC50 in data set [1] and in data set [3] were greater than 100 µM and 0.8 µM, respectively. For the same compound, the logP in data set [2] (read-out: LogP) amounted to 7.86.

Turning to `CCCCCCCCCCCCCCCCN1CCN(C(=O)c2ccc(-c3nc(=O)o[nH]3)cc2)CC1`, the half-maximal inhibitory concentration (IC50) in data set [1] and in data set [3] was greater than 100 µM throughout. In addition, the logP in data set [2] (read-out: LogP) is 6.53.

Regarding `CCCCCCCCCCCCCCN1CCN(C(=O)c2ccc(CCCc3noc(=O)[nH]3)cc2)CC1`, the results for the IC50 in data set [1] and in data set [3] were greater than 100 µM and 5.3 µM, respectively. In addition, the log partition coefficient (logP) in data set [2] (read-out: LogP) worked out at 6.81.

Regarding `COc1ccc2c(c1)c(CC(=O)O)c(C)n2C(=O)c1ccc(Cl)cc1` [INDOMETHACIN], the Activity in the data set on Mus musculus [7] is listed as 43.11%; in the data set with Rattus norvegicus [5] it was 73%; in the data set with Rattus norvegicus [6], 16%.

A word on the IC50: it is the concentration that inhibits the measured activity by half. As usually defined, the logP is the decadic logarithm of the partition coefficient of the neutral form, usually between octanol and water.
